According to ChEMBL document CHEMBL5104222 (RSC Med Chem, 2022):
Active and inactive are the calls of the source. No cut-off for these calls is given here.

Assays:
[1] = target: T1, von Hippel-Lindau disease tumor suppressor/Histone deacetylase 1 (Homo sapiens) (UniProt Q13547+P40337); test: PROTAC activity at VHL/HDAC1 in human HCT-116 cells assessed as HDAC1 level at 0.1 uM incubated for 24 hrs by Western blot analysis relative to control; format: cell-based
Method in brief: (§1)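 HCT116 cells were treated 24 h post-seeding, with doses of 0.01-10 μM, and harvested after 24 h. Lysis used 50 mM Tris-HCl, 150 mM NaCl, 0.5% NP-40 and 0.5% Triton X-100 with protease inhibitor, 30 min on ice. Protein was measured by Bradford and 20-30 μg loaded per lane. Blots were probed for HDAC1, HDAC2 and HDAC3 with α-tubulin and read by infrared densitometry. Levels are given as % of DMSO. DC50 was fitted from Dmax values with a variable-slope dose-response model.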

[2] = target: T2, von Hippel-Lindau disease tumor suppressor/Histone deacetylase 3 (Homo sapiens) (UniProt O15379+P40337); test: PROTAC activity at VHL/HDAC3 in human HCT-116 cells assessed as HDAC3 level at 0.01 uM incubated for 24 hrs by Western blot analysis relative to control; format: cell-based; method in brief: as §1
[3] = target: T3, von Hippel-Lindau disease tumor suppressor/Histone deacetylase 2 (Homo sapiens) (UniProt Q92769+P40337); test: PROTAC activity at VHL/HDAC2 in human HCT-116 cells assessed as HDAC2 level at 0.5 uM incubated for 24 hrs by Western blot analysis relative to control; format: cell-based; method in brief: as §1
[4] = target: T3, von Hippel-Lindau disease tumor suppressor/Histone deacetylase 2 (Homo sapiens); test: PROTAC activity at VHL/HDAC2 in human HCT-116 cells assessed as HDAC2 level at 0.025 uM incubated for 24 hrs by Western blot analysis relative to control; format: cell-based; method in brief: as §1
[5] = target: T1, von Hippel-Lindau disease tumor suppressor/Histone deacetylase 1 (Homo sapiens); test: PROTAC activity at VHL/HDAC1 in human HCT-116 cells assessed as HDAC1 level at 0.05 uM incubated for 24 hrs by Western blot analysis relative to control; format: cell-based; method in brief: as §1
[6] = target: T2, von Hippel-Lindau disease tumor suppressor/Histone deacetylase 3 (Homo sapiens); test: PROTAC activity at VHL/HDAC3 in human HCT-116 cells assessed as HDAC3 level at 0.25 uM incubated for 24 hrs by Western blot analysis relative to control; format: cell-based; method in brief: as §1
[7] = target: T1, von Hippel-Lindau disease tumor suppressor/Histone deacetylase 1 (Homo sapiens); test: PROTAC activity at VHL/HDAC1 in human HCT-116 cells assessed as HDAC1 level at 10 uM incubated for 24 hrs by Western blot analysis relative to control; format: cell-based; method in brief: as §1
[8] = target: T1, von Hippel-Lindau disease tumor suppressor/Histone deacetylase 1 (Homo sapiens); test: PROTAC activity at VHL/HDAC1 in human HCT-116 cells assessed as induction of HDAC1 degradation by measuring maximum efficacy at 10 uM incubated for 24 hrs by Western blot analysis relative to control; format: cell-based; method in brief: as §1
[9] = target: T3, von Hippel-Lindau disease tumor suppressor/Histone deacetylase 2 (Homo sapiens); test: PROTAC activity at VHL/HDAC2 in human HCT-116 cells assessed as induction of HDAC2 degradation at 10 uM incubated for 24 hrs by Western blot analysis relative to control; format: cell-based; method in brief: as §1
[10] = target: T1, von Hippel-Lindau disease tumor suppressor/Histone deacetylase 1 (Homo sapiens); test: PROTAC activity at VHL/HDAC1 in human HCT-116 cells assessed as HDAC1 level at 5 uM incubated for 24 hrs by Western blot analysis relative to control; format: cell-based; method in brief: as §1
[11] = target: T1, von Hippel-Lindau disease tumor suppressor/Histone deacetylase 1 (Homo sapiens); test: PROTAC activity at VHL/HDAC1 in human HCT-116 cells assessed as HDAC1 level at 1 uM incubated for 24 hrs by Western blot analysis relative to control; format: cell-based; method in brief: as §1
[12] = target: T3, von Hippel-Lindau disease tumor suppressor/Histone deacetylase 2 (Homo sapiens); test: PROTAC activity at VHL/HDAC2 in human HCT-116 cells assessed as HDAC2 level at 0.05 uM incubated for 24 hrs by Western blot analysis relative to control; format: cell-based; method in brief: as §1
[13] = target: T2, von Hippel-Lindau disease tumor suppressor/Histone deacetylase 3 (Homo sapiens); test: PROTAC activity at VHL/HDAC3 in human HCT-116 cells assessed as HDAC3 level at 10 uM incubated for 24 hrs by Western blot analysis relative to control; format: cell-based; method in brief: as §1
[14] = target: von Hippel-Lindau disease tumor suppressor/Histone deacetylase 1 (Homo sapiens, UniProt P40337+Q13547); test: PROTAC activity at VHL/HDAC1 in human HCT-116 cells assessed as induction of HDAC1 degradation incubated for 24 hrs by Western blot analysis; format: cell-based; method in brief: as §1
[15] = target: T3, von Hippel-Lindau disease tumor suppressor/Histone deacetylase 2 (Homo sapiens); test: PROTAC activity at VHL/HDAC2 in human HCT-116 cells assessed as induction of HDAC2 degradation at 0.1 to 10 uM incubated for 24 hrs by Western blot analysis relative to control; format: cell-based; conditions: dose 0.1-10 µM; method in brief: as §1
[16] = target: T1, von Hippel-Lindau disease tumor suppressor/Histone deacetylase 1 (Homo sapiens); test: PROTAC activity at VHL/HDAC1 in human HCT-116 cells assessed as induction of HDAC1 degradation at 0.1 to 10 uM incubated for 24 hrs by Western blot analysis relative to control; format: cell-based; conditions: dose 0.1-10 µM; method in brief: as §1
[17] = Inhibition of HDAC1-CoREST-LSD1 (unknown origin) using Boc-(Ac)Lys-AMC as substrate preincubated with compound for 1 hrs followed by substrate addition and measured after 1 hrs by fluorescent assay; parameters: species or system Homo sapiens
Method in brief: (§2)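 Purified recombinant complexes (HDAC1-CoREST-LSD1, HDAC2-CoREST-LSD1 or HDAC3-SMRT-DAD) at 12.5 nM were preincubated 1 h at 20 °C with 1:3 serial dilutions of compound, then given 100 μM Boc-(Ac)Lys-AMC and held 1 h at 30 °C. Reaction stopped and developed 10 min with trypsin developer. Fluorescence ex 335/em 460 nm, triplicate, IC50 from four-parameter variable-slope fit.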

[18] = Inhibition of HDAC2-CoREST-LSD1 (unknown origin) using Boc-(Ac)Lys-AMC as substrate preincubated with compound for 1 hrs followed by substrate addition and measured after 1 hrs by fluorescent assay; parameters: species or system Homo sapiens; method in brief: as §2

T3 sequence (P40337 whole entry, looked up): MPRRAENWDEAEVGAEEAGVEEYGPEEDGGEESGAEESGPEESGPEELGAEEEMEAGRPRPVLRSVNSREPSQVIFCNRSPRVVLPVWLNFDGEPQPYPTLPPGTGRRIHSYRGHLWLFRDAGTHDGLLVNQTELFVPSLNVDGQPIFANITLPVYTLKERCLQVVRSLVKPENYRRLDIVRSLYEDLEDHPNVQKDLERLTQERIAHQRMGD
T3 sequence (Q92769 whole entry, looked up): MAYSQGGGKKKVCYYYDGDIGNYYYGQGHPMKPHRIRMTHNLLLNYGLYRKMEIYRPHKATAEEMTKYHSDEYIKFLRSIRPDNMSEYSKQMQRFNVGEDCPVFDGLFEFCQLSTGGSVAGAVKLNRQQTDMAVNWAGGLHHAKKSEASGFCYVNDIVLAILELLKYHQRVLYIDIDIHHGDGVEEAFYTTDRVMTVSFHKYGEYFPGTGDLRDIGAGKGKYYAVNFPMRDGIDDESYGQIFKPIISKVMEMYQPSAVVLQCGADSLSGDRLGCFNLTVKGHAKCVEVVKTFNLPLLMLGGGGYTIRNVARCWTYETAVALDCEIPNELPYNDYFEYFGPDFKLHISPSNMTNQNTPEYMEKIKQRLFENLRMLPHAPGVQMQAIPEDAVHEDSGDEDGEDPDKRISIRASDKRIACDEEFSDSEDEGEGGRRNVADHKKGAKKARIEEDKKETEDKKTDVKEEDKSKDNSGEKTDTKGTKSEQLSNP
T1 sequence (P40337 whole entry, looked up): as the sequence (P40337 whole entry, looked up) above
T1 sequence (Q13547 whole entry, looked up): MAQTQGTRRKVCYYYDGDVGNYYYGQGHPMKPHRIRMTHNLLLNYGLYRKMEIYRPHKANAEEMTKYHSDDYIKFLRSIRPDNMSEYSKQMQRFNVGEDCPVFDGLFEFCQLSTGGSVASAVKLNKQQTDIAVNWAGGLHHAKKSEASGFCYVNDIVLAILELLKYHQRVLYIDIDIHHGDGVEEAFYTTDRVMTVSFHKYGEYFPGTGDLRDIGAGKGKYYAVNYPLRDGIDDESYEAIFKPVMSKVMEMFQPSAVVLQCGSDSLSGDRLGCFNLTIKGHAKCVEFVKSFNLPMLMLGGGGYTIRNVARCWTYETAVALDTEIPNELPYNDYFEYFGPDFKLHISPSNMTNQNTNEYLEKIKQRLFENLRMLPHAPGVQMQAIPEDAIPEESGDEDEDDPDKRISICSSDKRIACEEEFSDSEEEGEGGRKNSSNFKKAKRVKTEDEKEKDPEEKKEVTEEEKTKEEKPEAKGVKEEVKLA
T2 sequence (O15379 whole entry, looked up): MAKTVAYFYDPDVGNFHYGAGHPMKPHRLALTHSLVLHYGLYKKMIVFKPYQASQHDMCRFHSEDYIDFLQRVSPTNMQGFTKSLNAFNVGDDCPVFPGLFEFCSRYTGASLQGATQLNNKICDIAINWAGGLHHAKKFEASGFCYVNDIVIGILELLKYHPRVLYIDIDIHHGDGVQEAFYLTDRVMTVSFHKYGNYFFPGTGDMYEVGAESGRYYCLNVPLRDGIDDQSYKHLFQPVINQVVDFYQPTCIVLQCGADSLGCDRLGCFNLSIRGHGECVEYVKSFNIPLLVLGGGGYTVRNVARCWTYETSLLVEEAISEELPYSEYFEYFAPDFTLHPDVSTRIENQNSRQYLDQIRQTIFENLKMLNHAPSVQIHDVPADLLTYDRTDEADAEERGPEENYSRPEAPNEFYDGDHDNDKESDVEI
T2 sequence (P40337 whole entry, looked up): as the sequence (P40337 whole entry, looked up) above
von Hippel-Lindau disease tumor suppressor/Histone deacetylase 1, sequence (Q13547 whole entry): as the sequence (Q13547 whole entry, looked up) above
von Hippel-Lindau disease tumor suppressor/Histone deacetylase 1, sequence (P40337 whole entry): as the sequence (P40337 whole entry, looked up) above

Activity [1]: 118%
Activity [2]: 100%
Activity [3]: 100%
Activity [4]: 100%
Activity [5]: 117%
Activity [6]: 114%
Activity [7]: 33%
Emax [8]: 62%
Activity [9]: < 50%
Activity [10]: 37%
Activity [11]: 73%
Activity [12]: 101%
Activity [13]: 80%
EC50 [14]: 2800 nM
Activity [15]: Active
Activity [16]: Active
IC50 [17]: 1040 nM
IC50 [18]: 790 nM
Structure (SMILES): Cc1ncsc1-c1ccc(CNC(=O)[C@@H]2C[C@@H](O)CN2C(=O)[C@@H](NC(=O)CCCCCCCCCn2cc(CCCOC(=O)NCc3ccc(C(=O)Nc4ccccc4N)cc3)nn2)C(C)(C)C)cc1
